Variants at the floor of the assay were thinned out.
B1: tRNA (parent)
chain: GUUCCGUUGGCGUAAUGGUAACGCGUCUCCCUCCUAAGGAGAAGACUGCGGGUUCGAGUCCCGUACGGAACG

Variants of: B1
Test: yeast fitness relative to wild type (ratio to wild type); higher = fitter; tRNA-Arg(CCU), competitive growth, 37 C, YPD
Procedure, shortened: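 Variants of the tRNA-Arg(CCU) gene, chemically synthesised with a 3% per-site mutation rate at 69 sites, were placed at the native genomic locus in Saccharomyces cerevisiae. The pooled strains were competed in YPD at 37°C for 24 hours in six parallel replicates. Gene amplicons from the start population and from each end population were read by 100-nucleotide paired-end sequencing. Darwinian fitness relative to wild type came from changes in genotype frequencies; genotypes needed ≥ 100 starting reads, and estimates < 0.5 were set to 0.5.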

Row | Variant | yeast fitness
1 | G6A A14G | 0.844
2 | C5U U13A G58C | 0.63
3 | C5U U13G G44A A57U | 0.642
4 | C5U G67A A69U | ≤ 0.5
5 | C5U U16A C34A | ≤ 0.5
6 | G6A A15U A20U G38C | ≤ 0.5
7 | G6A A20G C29A A70U | ≤ 0.5
8 | G6A A14G C46G C62G | ≤ 0.5
9 | G6A A21C | 0.84
10 | G6A A15G C46A A69U | ≤ 0.5
11 | C5U U8C A20G C30A C61U | 0.544
12 | C5U U19G A21U C29G | ≤ 0.5
13 | C5U U16C C24U A42C A57U | ≤ 0.5
14 | C5U U7G G25C G39A C66U | ≤ 0.5
15 | C5U U26A A43U | 0.715
16 | G6A A15C C60A C62U | ≤ 0.5
17 | C5U U16A C46A G68A | 0.625
18 | C5U U16A C34A G63A | ≤ 0.5
19 | C5U U16C A36G | 0.73
20 | G6A A14U C66U | ≤ 0.5
21 | C5U U13G C27U C29A A36U A40C G52C | ≤ 0.5
22 | G6A A20U C61U G67A G68U | ≤ 0.5
23 | C5U U28G A45C | 0.592
24 | C5U U32G C33G C55U | 0.621

Row | Variant | yeast fitness
25 | C5U U26A A65G | 0.739
26 | G6A A15G | 0.712
27 | G6A A15U | 0.628
28 | G6A A15C | 0.601
29 | G6A A15G C30U A69U | ≤ 0.5
30 | C5U U64C | 0.932
31 | C5U U64G | 0.853
32 | C5U U64A | 0.933
33 | G6A A14U C33G | ≤ 0.5
34 | C5U U7A G39C C49U | ≤ 0.5
35 | C5U U19G G23A C46A | ≤ 0.5
36 | C5U U26C A70U | 0.723
37 | C5U U16C A69C | 0.671
38 | C5U U8C A14C | ≤ 0.5
39 | C5U U13A C27G | 0.557
40 | C5U U28A C62G | ≤ 0.5
41 | C5U U16C A20G A40G A43G G67C | ≤ 0.5
42 | C5U U53C | 0.747
43 | C5U U53A | 0.604
44 | G6A A20C C55U | 0.568
45 | G6A A20C C55A | 0.583
46 | C5U U8A G18C A20G | 0.537
47 | G6A A14G G18A A42C | 0.618
48 | G6A A14U G23U | ≤ 0.5

Row | Variant | yeast fitness
49 | G6A A20U U26G C62U | ≤ 0.5
50 | G6A A14C A40U A43G G48A | 0.607
51 | G6A A14C C24U G50A A57U A70U | 0.745
52 | C5U U16A A42U | 0.666
53 | C5U G58C | 1
54 | C5U G58A | 0.88
55 | C5U G58C G68A | 0.513
56 | C5U U16A | 0.882
57 | G6A A14U A21U G25C C60U C61A C62G | ≤ 0.5
58 | C5U U19A A20U G48A C60A | ≤ 0.5
59 | C5U U7C G10A C34A G63A | ≤ 0.5
60 | C5U U7G C30A | 0.93
61 | C5U U19G C46U A69C | ≤ 0.5
62 | C5U U8C C31G C33G C34U G68A | ≤ 0.5
63 | G6A A15G U54C | ≤ 0.5
64 | C5U U13A A70U | 0.737
65 | C5U U13G A57C | 0.755
66 | C5U U8C G17C C31A G68A | ≤ 0.5
67 | G6A A20U A21G C61U | ≤ 0.5
68 | C5U G56C A65U A70G | ≤ 0.5
69 | C5U U26A C33G C46U C55G C66A | 0.539
70 | C5U U13C A20C A36G G52C | ≤ 0.5
71 | G6A A20C A70G | 0.718
72 | G6A A15C C33U G39C C62G G68C | ≤ 0.5

Row | Variant | yeast fitness
73 | C5U U7G C62A | ≤ 0.5
74 | G6A A14G G48C | ≤ 0.5
75 | C5U U26G C49G | ≤ 0.5
76 | C5U G56A G68C A69U | ≤ 0.5
77 | C5U U28A G41A A70U | ≤ 0.5
78 | G6A A21G C46A U54C | ≤ 0.5
79 | C5U G51C A57C | ≤ 0.5
80 | C5U U13C A15C | ≤ 0.5
81 | G6A A15C C22G C33U U59G C62G | 0.634
82 | C5U U16G A57G C62G C66U | ≤ 0.5
83 | C5U U35C A36U G38A C46A U54C G68C | ≤ 0.5
84 | C5U U7G A57U | ≤ 0.5
85 | G6A A14U G23A C29G C46A C55G G68A A70C | ≤ 0.5
86 | C5U G51C U53C A69G | ≤ 0.5
87 | C5U U13C U19A A21U C24A U54C | ≤ 0.5
88 | G6A A21C C34U C49U C55G C62U | ≤ 0.5
89 | C5U U47G | 0.615
90 | C5U U8C C11G A15U C49U G51A G63A | ≤ 0.5
91 | C5U U13A A15G G50C A57G | 0.536
92 | G6A A20G C24U A40G A43G | ≤ 0.5
93 | C5U U28A C34U C61U | ≤ 0.5
94 | C5U G44C U54C | 0.637
95 | C5U G48C | 0.853
96 | C5U U7A U28A C49U | ≤ 0.5

Row | Variant | yeast fitness
97 | C5U G44C U47C | 0.807
98 | G6A A14U C30U A69U | ≤ 0.5
99 | C5U U26G A43C C62G G63A C66G A69G | 0.549
100 | G6A A20C C55A G68A | ≤ 0.5
101 | C5U G52A A65G | 0.598
102 | C5U G52A A65U | ≤ 0.5
103 | C5U U7A A36U | ≤ 0.5
104 | C5U U35C U54C C55A | ≤ 0.5
105 | C5U U28A G41A U54C | ≤ 0.5
106 | C5U U16G C34U A40G A43G C62A A69C | 0.565
107 | C5U U47C A57U G67C | ≤ 0.5
108 | C5U U47C U54C C55G | ≤ 0.5
109 | C5U U16C A40G A43G G67C | ≤ 0.5
110 | G6A A14C C24U | 0.597
111 | G6A A20G A36G C49G C62A C66U | ≤ 0.5
112 | C5U U47C A57C | ≤ 0.5
113 | G6A A21C U28A | ≤ 0.5
114 | C5U U8G | 0.64
115 | C5U U8C | 1.07
116 | C5U U54C | 0.805
117 | C5U U54G | 0.647
118 | C5U U54A | 0.699
119 | G6A A15G C46A | 0.557
120 | C5U U8C C11G A15U A36U G38A C61U A70U | 0.564

Row | Variant | yeast fitness
121 | G6A A20C C66U | 0.889
122 | G6A A20U C27U A57U | ≤ 0.5
123 | G6A A20C | 0.714
124 | G6A A20U | 0.851
125 | G6A A14C A42U C62A C66U | ≤ 0.5
126 | C5U G56C A65G | 0.536
127 | C5U U7C G52C A57U C62U C66G | ≤ 0.5
128 | C5U U35C A36U G38A C46A U54C | 0.556
129 | G6A A15U G23A C33A U54A | ≤ 0.5
130 | C5U U7C A40U G63C | ≤ 0.5
131 | G6A A15G U26A C30G C46U | 0.661
132 | G6A A20U A42G | ≤ 0.5
133 | C5U U32C C49U A57C | ≤ 0.5
134 | C5U G51C G56C A69U | ≤ 0.5
135 | G6A A14C A37U A57C G67U | ≤ 0.5
136 | C5U G41A G56C C62G G68C | ≤ 0.5
137 | C5U U7G A14C C29G | ≤ 0.5
138 | C5U U16C C22G C29G | ≤ 0.5
139 | C5U U19C A21U C31U A42G A43U A65C | ≤ 0.5
140 | C5U U8A C11U U35G A43U C46G U53C A69C | ≤ 0.5
141 | C5U U28A G41A | 0.534
142 | C5U U13G C33A A37C C61U | ≤ 0.5
143 | G6A A15C C27G G44C C49A U64A | 0.538
144 | C5U U16A G23A C49U | ≤ 0.5

Row | Variant | yeast fitness
145 | G6A A14G A36G A45U | 0.574
146 | C5U U13C U26A | 0.722
147 | C5U U13A C29G C31G | ≤ 0.5
148 | C5U U13A C29G C31A | 0.593
149 | G6A A15G C30A A57G | ≤ 0.5
150 | G6A A14G C33A | ≤ 0.5
151 | C5U U26A C55G | ≤ 0.5
152 | C5U U26A U54C | 0.644
153 | G6A A20G C31G C46U | 0.58
154 | C5U U32C A45G C46A | 0.602
155 | G6A A15C C29U | ≤ 0.5
156 | C5U U35C A43U A70G | ≤ 0.5
157 | C5U U35C A45U C61G | ≤ 0.5
158 | C5U G58C U59C | 0.675
159 | G6A A20U U53A G58A | 0.538
160 | C5U U7C G38A A45G G48A G67A | ≤ 0.5
161 | C5U U16C C29A | 0.522
162 | C5U U19C C22U | 0.721
163 | G6A A20U C27A | ≤ 0.5
164 | C5U U35G | 0.592
165 | C5U U35A | 0.615
166 | G6A A15C A20U G68A | ≤ 0.5
167 | G6A A20G A37G G50A | ≤ 0.5
